# Key:
# Assay type in all cases: functional
# Escherichia coli [1] = experiment: Antimicrobial activity against Escherichia coli XL1-Blue harboring pBC-SK plasmid by broth microdilution method
# How it was run: (§1)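 Isogenic E. coli XL-1 strains carried pLBII-VIM-2 encoding wild-type or mutant VIM-2, or the empty pBC-SK vector. β-Lactam MICs were determined by CLSI broth microdilution in cation-adjusted Mueller-Hinton broth.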
# Escherichia coli [2] = experiment: Antimicrobial activity against Escherichia coli XL1-Blue harboring pLBII-VIM-2 plasmid expressing VIM-2 W87A mutant beta-lactamase by broth microdilution method; how it was run: as §1
# Escherichia coli [3] = experiment: Antimicrobial activity against Escherichia coli XL1-Blue harboring pLBII-VIM-2 plasmid expressing VIM-2 W87F mutant beta-lactamase by broth microdilution method; how it was run: as §1
# Escherichia coli [4] = experiment: Antimicrobial activity against Escherichia coli XL1-Blue harboring pLBII-VIM-2 plasmid expressing VIM-2 A64W mutant beta-lactamase by broth microdilution method; how it was run: as §1
# Escherichia coli [5] = experiment: Antimicrobial activity against Escherichia coli XL1-Blue harboring pLBII-VIM-2 plasmid expressing VIM-2 beta-lactamase by broth microdilution method; how it was run: as §1
# Escherichia coli [6] = experiment: Antimicrobial activity against Escherichia coli XL1-Blue VIM-2 W87K mutant beta-lactamase by broth microdilution method
# Escherichia coli [7] = experiment: Antimicrobial activity against Escherichia coli XL1-Blue VIM-2 W87R mutant beta-lactamase by broth microdilution method
# Escherichia coli [8] = experiment: Antimicrobial activity against Escherichia coli XL1-Blue VIM-2 W87Q mutant beta-lactamase by broth microdilution method
# Escherichia coli [9] = experiment: Antimicrobial activity against Escherichia coli XL1-Blue VIM-2 W87N mutant beta-lactamase by broth microdilution method
# Escherichia coli [10] = experiment: Antimicrobial activity against Escherichia coli XL1-Blue VIM-2 W87T mutant beta-lactamase by broth microdilution method
# Escherichia coli [11] = experiment: Antimicrobial activity against Escherichia coli XL1-Blue VIM-2 W87M mutant beta-lactamase by broth microdilution method
# Escherichia coli [12] = experiment: Antimicrobial activity against Escherichia coli XL1-Blue VIM-2 W87S mutant beta-lactamase by broth microdilution method
# Escherichia coli [13] = experiment: Antimicrobial activity against Escherichia coli XL1-Blue VIM-2 W87P mutant beta-lactamase by broth microdilution method
# Escherichia coli [14] = experiment: Antimicrobial activity against Escherichia coli XL1-Blue VIM-2 W87G mutant beta-lactamase by broth microdilution method
# Escherichia coli [15] = experiment: Antimicrobial activity against Escherichia coli XL1-Blue VIM-2 W87I mutant beta-lactamase by broth microdilution method
# Escherichia coli [16] = experiment: Antimicrobial activity against Escherichia coli XL1-Blue VIM-2 W87L mutant beta-lactamase by broth microdilution method
# Escherichia coli [17] = experiment: Antimicrobial activity against Escherichia coli XL1-Blue VIM-2 W87V mutant beta-lactamase by broth microdilution method
# Escherichia coli [18] = experiment: Antimicrobial activity against Escherichia coli XL1-Blue VIM-2 W87A mutant beta-lactamase by broth microdilution method
# Escherichia coli [19] = experiment: Antimicrobial activity against Escherichia coli XL1-Blue VIM-2 W87F mutant beta-lactamase by broth microdilution method
# Escherichia coli [20] = experiment: Antimicrobial activity against Escherichia coli XL1-Blue VIM-2 W87Y mutant beta-lactamase by broth microdilution method
# Escherichia coli [21] = experiment: Antimicrobial activity against Escherichia coli XL1-Blue VIM-2 F61R mutant beta-lactamase by broth microdilution method
# Escherichia coli [22] = experiment: Antimicrobial activity against Escherichia coli XL1-Blue VIM-2 F61S mutant beta-lactamase by broth microdilution method
# Escherichia coli [23] = experiment: Antimicrobial activity against Escherichia coli XL1-Blue VIM-2 F61P mutant beta-lactamase by broth microdilution method
# Escherichia coli [24] = experiment: Antimicrobial activity against Escherichia coli XL1-Blue VIM-2 F61C mutant beta-lactamase by broth microdilution method
# Escherichia coli [25] = experiment: Antimicrobial activity against Escherichia coli XL1-Blue VIM-2 F61N mutant beta-lactamase by broth microdilution method
# Escherichia coli [26] = experiment: Antimicrobial activity against Escherichia coli XL1-Blue VIM-2 F61G mutant beta-lactamase by broth microdilution method
# Escherichia coli [27] = experiment: Antimicrobial activity against Escherichia coli XL1-Blue VIM-2 F61K mutant beta-lactamase by broth microdilution method
# Escherichia coli [28] = experiment: Antimicrobial activity against Escherichia coli XL1-Blue VIM-2 F61H mutant beta-lactamase by broth microdilution method
# Escherichia coli [29] = experiment: Antimicrobial activity against Escherichia coli XL1-Blue VIM-2 F61T mutant beta-lactamase by broth microdilution method
# Escherichia coli [30] = experiment: Antimicrobial activity against Escherichia coli XL1-Blue VIM-2 F61Y mutant beta-lactamase by broth microdilution method
# Escherichia coli [31] = experiment: Antimicrobial activity against Escherichia coli XL1-Blue VIM-2 F61W mutant beta-lactamase by broth microdilution method
# Escherichia coli [32] = experiment: Antimicrobial activity against Escherichia coli XL1-Blue VIM-2 F61I mutant beta-lactamase by broth microdilution method
# Escherichia coli [33] = experiment: Antimicrobial activity against Escherichia coli XL1-Blue VIM-2 F61L mutant beta-lactamase by broth microdilution method
# Escherichia coli [34] = experiment: Antimicrobial activity against Escherichia coli XL1-Blue VIM-2 F61V mutant beta-lactamase by broth microdilution method
# Escherichia coli [35] = experiment: Antimicrobial activity against Escherichia coli XL1-Blue VIM-2 F61A mutant beta-lactamase by broth microdilution method
structure (smiles),measurement,setting,value
C[C@@H](O)[C@H]1C(=O)N2C(C(=O)O)=C(S[C@@H]3CN[C@H](C(=O)N(C)C)C3)[C@H](C)[C@H]12 [MEROPENEM],MIC,Escherichia coli [1],≤ 0.03 µg/mL
same,MIC,Escherichia coli [2],≤ 0.03 µg/mL
same,MIC,Escherichia coli [3],≤ 0.03 µg/mL
same,MIC,Escherichia coli [4],0.5 µg/mL
same,MIC,Escherichia coli [5],0.5 µg/mL
CO/N=C(\C(=O)N[C@@H]1C(=O)N2C(C(=O)O)=C(CSc3nc(=O)c(O)nn3C)CS[C@H]12)c1csc(N)n1 [CEFTRIAXONE],MIC,Escherichia coli [1],0.12 µg/mL
same,MIC,Escherichia coli [2],0.12 µg/mL
same,MIC,Escherichia coli [3],0.12 µg/mL
same,MIC,Escherichia coli [4],4 µg/mL
same,MIC,Escherichia coli [5],4 µg/mL
CO/N=C(\C(=O)N[C@@H]1C(=O)N2C(C(=O)O)=C(COC(N)=O)CS[C@H]12)c1ccco1 [CEFUROXIME],MIC,Escherichia coli [1],8 µg/mL
same,MIC,Escherichia coli [2],8 µg/mL
same,MIC,Escherichia coli [3],8 µg/mL
same,MIC,Escherichia coli [4],256 µg/mL
same,MIC,Escherichia coli [5],256 µg/mL
CO/N=C(\C(=O)N[C@@H]1C(=O)N2C(C(=O)O)=C(COC(C)=O)CS[C@H]12)c1csc(N)n1 [CEFOTAXIME],MIC,Escherichia coli [1],0.12 µg/mL
same,MIC,Escherichia coli [2],0.12 µg/mL
same,MIC,Escherichia coli [3],0.12 µg/mL
same,MIC,Escherichia coli [4],> 32 µg/mL
same,MIC,Escherichia coli [5],> 32 µg/mL
CC(C)(O/N=C(\C(=O)N[C@@H]1C(=O)N2C(C(=O)[O-])=C(C[n+]3ccccc3)CS[C@H]12)c1csc(N)n1)C(=O)O [CEFTAZIDIME],MIC,Escherichia coli [1],0.12 µg/mL
same,MIC,Escherichia coli [2],0.12 µg/mL
same,MIC,Escherichia coli [3],0.12 µg/mL
same,MIC,Escherichia coli [4],2 µg/mL
same,MIC,Escherichia coli [5],2 µg/mL
CO[C@@]1(NC(=O)Cc2cccs2)C(=O)N2C(C(=O)O)=C(COC(N)=O)CS[C@@H]21 [CEFOXITIN],MIC,Escherichia coli [1],8 µg/mL
same,MIC,Escherichia coli [2],8 µg/mL
same,MIC,Escherichia coli [3],8 µg/mL
same,MIC,Escherichia coli [4],128 µg/mL
same,MIC,Escherichia coli [5],128 µg/mL
CC(=O)OCC1=C(C(=O)O)N2C(=O)[C@@H](NC(=O)Cc3cccs3)[C@H]2SC1 [CEPHALOTHIN],MIC,Escherichia coli [1],16 µg/mL
same,MIC,Escherichia coli [2],16 µg/mL
same,MIC,Escherichia coli [4],256 µg/mL
same,MIC,Escherichia coli [5],256 µg/mL
C[C@H]1[C@H](NC(=O)/C(=N\OC(C)(C)C(=O)O)c2csc(N)n2)C(=O)N1S(=O)(=O)O [AZTREONAM],MIC,Escherichia coli [2],0.12 µg/mL
same,MIC,Escherichia coli [4],0.12 µg/mL
same,MIC,Escherichia coli [5],0.12 µg/mL
C[C@@H](O)[C@H]1C(=O)N2C(C(=O)O)=C(S[C@@H]3CN[C@H](C(=O)Nc4cccc(C(=O)O)c4)C3)[C@H](C)[C@H]12,MIC,Escherichia coli [1],≤ 0.03 µg/mL
same,MIC,Escherichia coli [2],≤ 0.03 µg/mL
same,MIC,Escherichia coli [3],≤ 0.03 µg/mL
same,MIC,Escherichia coli [4],0.5 µg/mL
same,MIC,Escherichia coli [5],0.5 µg/mL
CCN1CCN(C(=O)N[C@@H](C(=O)N[C@@H]2C(=O)N3[C@@H]2SC(C)(C)[C@@H]3C(=O)O)c2ccccc2)C(=O)C1=O [PIPERACILLIN],MIC,Escherichia coli [1],0.5 µg/mL
same,MIC,Escherichia coli [2],0.5 µg/mL
same,MIC,Escherichia coli [3],0.5 µg/mL
same,MIC,Escherichia coli [4],8 µg/mL
same,MIC,Escherichia coli [5],8 µg/mL
CO/N=C(\C(=O)N[C@@H]1C(=O)N2C(C(=O)[O-])=C(C[N+]3(C)CCCC3)CS[C@H]12)c1csc(N)n1,MIC,Escherichia coli [2],0.12 µg/mL
same,MIC,Escherichia coli [4],0.5 µg/mL
same,MIC,Escherichia coli [5],0.5 µg/mL
C[C@@H](O)[C@H]1C(=O)N2C(C(=O)O)=C(SCCNC=N)C[C@H]12 [IMIPENEM ANHYDROUS],MIC,Escherichia coli [2],0.12 µg/mL
same,MIC,Escherichia coli [4],1 µg/mL
same,MIC,Escherichia coli [5],1 µg/mL
CC1(C)S[C@@H]2[C@H](NC(=O)[C@H](N)c3ccccc3)C(=O)N2[C@H]1C(=O)O [AMPICILLIN],MIC,Escherichia coli [6],≤ 4 µg/mL
same,MIC,Escherichia coli [7],≤ 4 µg/mL
same,MIC,Escherichia coli [8],≤ 4 µg/mL
same,MIC,Escherichia coli [9],≤ 4 µg/mL
same,MIC,Escherichia coli [10],≤ 4 µg/mL
same,MIC,Escherichia coli [11],≤ 4 µg/mL
same,MIC,Escherichia coli [12],≤ 4 µg/mL
same,MIC,Escherichia coli [13],≤ 4 µg/mL
same,MIC,Escherichia coli [14],≤ 4 µg/mL
same,MIC,Escherichia coli [15],≤ 4 µg/mL
same,MIC,Escherichia coli [16],≤ 4 µg/mL
same,MIC,Escherichia coli [17],≤ 4 µg/mL
same,MIC,Escherichia coli [18],≤ 4 µg/mL
same,MIC,Escherichia coli [19],≤ 4 µg/mL
same,MIC,Escherichia coli [20],≤ 4 µg/mL
same,MIC,Escherichia coli [21],8 µg/mL
same,MIC,Escherichia coli [22],8 µg/mL
same,MIC,Escherichia coli [23],8 µg/mL
same,MIC,Escherichia coli [24],8 µg/mL
same,MIC,Escherichia coli [25],≥ 32 µg/mL
same,MIC,Escherichia coli [26],≥ 32 µg/mL
same,MIC,Escherichia coli [27],≥ 32 µg/mL
same,MIC,Escherichia coli [28],≥ 32 µg/mL
same,MIC,Escherichia coli [29],≥ 32 µg/mL
same,MIC,Escherichia coli [30],≥ 32 µg/mL
same,MIC,Escherichia coli [31],≥ 32 µg/mL
same,MIC,Escherichia coli [32],≥ 32 µg/mL
same,MIC,Escherichia coli [33],≥ 32 µg/mL
same,MIC,Escherichia coli [34],≥ 32 µg/mL
same,MIC,Escherichia coli [35],≥ 32 µg/mL
same,MIC,Escherichia coli [3],8 µg/mL
same,MIC,Escherichia coli [4],64 µg/mL
same,MIC,Escherichia coli [5],64 µg/mL

# Reference: ChEMBL document CHEMBL1687761 (2010)
